{"source": "ChEMBL document CHEMBL1145462", "about": "“In vivo pharmacodynamic activity of the glycopeptide dalbavancin” (Antimicrob Agents Chemother, 2007)", "key": {"[1]": {"assay": "AUC in bacterial pathogen-infected neutropenic Swiss ICR mouse thigh infection model at 40 mg/kg, ip", "type": "ADME, organism-based", "parameters": "dose 40 mg/kg, route intraperitoneal", "conditions": "in vivo", "in_short": "(§1)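 Thigh-infected neutropenic mice received single intraperitoneal doses (2.5, 5, 10, 20, 40, 80 mg/kg; 0.2 ml/dose). Blood was drawn by retroorbital aspiration from groups of three mice at 0.5, 1, 2, 4, 6, 24, 48, 72 and 96 h. Plasma levels were measured by microbiologic assay with Bacillus subtilis (detection limit 0.10 mg/liter). Noncompartmental analysis was used: half-life by linear least-squares regression, AUC by trapezoidal rule.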"}, "Staphylococcus aureus [2]": {"test_system": "Staphylococcus aureus", "assay": "AUC/MBC ratio of Staphylococcus aureus Smith infected neutropenic mouse thigh infection model at 33.5 mg/kg, ip administered every 24 hrs by static effect experiment", "type": "functional", "conditions": "route intraperitoneal"}, "Staphylococcus aureus [3]": {"test_system": "Staphylococcus aureus", "assay": "AUC/MBC ratio of Staphylococcus aureus 33591 infected neutropenic mouse thigh infection model at 33.5 mg/kg, ip administered every 24 hrs by 2-log killing experiment", "type": "functional", "conditions": "route intraperitoneal"}, "Streptococcus pneumoniae [4]": {"test_system": "Streptococcus pneumoniae", "assay": "AUC/MIC ratio of Streptococcus pneumoniae ATCC 10813 infected neutropenic mouse thigh infection model at 1.54 mg/kg, ip administered every 24 hrs by 1-log killing experiment", "type": "functional", "conditions": "route intraperitoneal"}, "Staphylococcus aureus [5]": {"test_system": "Staphylococcus aureus", "assay": "AUC/MBC ratio of Staphylococcus aureus 307109 infected neutropenic mouse thigh infection model at 31 mg/kg, ip administered every 72 hrs by static effect experiment", "type": "functional", "conditions": "route intraperitoneal"}, "Staphylococcus aureus [6]": {"test_system": "Staphylococcus aureus", "assay": "Antibacterial activity against Staphylococcus aureus ATCC 25923 in presence of 95% mouse serum ultrafiltrate", "type": "functional", "in_short": "(§2)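 MIC determined in broth, heat-treated (100°C, 30 min) 95% mouse serum, and 95% mouse serum ultrafiltrate, using arithmetic dilutions of 0.02 mg/liter per tube. Protein binding estimated as (MIC in 95% serum − MIC in ultrafiltrate)/MIC in 95% serum.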"}, "Staphylococcus aureus [7]": {"test_system": "Staphylococcus aureus", "assay": "Bactericidal activity in ip dosed […] Staphylococcus aureus ATCC 29213 infected neutropenic mouse thigh infection model assessed as reduction of colony count after 96 hrs by time kill study", "type": "functional, Thigh muscle", "in_short": "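Neutropenic mice (cyclophosphamide ip 150 mg/kg day −4, 100 mg/kg day −1, then every 48 h) infected in thigh with 0.1 ml log-phase inoculum (10^6.6–10^7.6 CFU/ml) under halothane. Single ip doses of 5, 10, 20, 40, or 80 mg/kg were given 2 h later. Two mice sampled at 0.5–96 h. Thighs processed for CFU, reported as mean ± SD log10 CFU/thigh.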"}, "Staphylococcus aureus [8]": {"test_system": "Staphylococcus aureus", "assay": "AUC/MBC ratio of Staphylococcus aureus 307109 infected neutropenic mouse thigh infection model at 34 mg/kg, ip administered every 72 hrs by 1-log killing experiment", "type": "functional", "conditions": "route intraperitoneal"}, "Staphylococcus aureus [9]": {"test_system": "Staphylococcus aureus", "assay": "AUC/MBC ratio of Staphylococcus aureus ATCC 25923 infected neutropenic mouse thigh infection model at 60 mg/kg, ip administered every 24 hrs by 2-log killing experiment", "type": "functional", "conditions": "route intraperitoneal"}, "Streptococcus pneumoniae [10]": {"test_system": "Streptococcus pneumoniae", "assay": "AUC/MIC ratio of Streptococcus pneumoniae 1199 infected neutropenic mouse thigh infection model at 0.72 mg/kg, ip administered every 72 hrs by static effect experiment", "type": "functional", "conditions": "route intraperitoneal"}, "Staphylococcus aureus [11]": {"test_system": "Staphylococcus aureus", "assay": "Antibacterial activity against methicillin-resistant Staphylococcus aureus in presence of 95% mouse serum ultrafiltrate", "type": "functional", "in_short": "as §2"}, "Streptococcus pneumoniae [12]": {"test_system": "Streptococcus pneumoniae", "assay": "AUC/MIC ratio of Streptococcus pneumoniae 1199 infected neutropenic mouse thigh infection model at 0.57 mg/kg, ip administered every 24 hrs by 2-log killing experiment", "type": "functional", "conditions": "route intraperitoneal"}, "Streptococcus pneumoniae [13]": {"test_system": "Streptococcus pneumoniae", "assay": "AUC/MIC ratio of Streptococcus pneumoniae 1396 infected neutropenic mouse thigh infection model at 0.69 mg/kg, ip administered every 72 hrs by 2-log killing experiment", "conditions": "route intraperitoneal"}, "Staphylococcus aureus [14]": {"test_system": "Staphylococcus aureus", "assay": "Antibacterial activity against Staphylococcus aureus 33591 by microdilution method", "type": "functional", "in_short": "(§3)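 MICs in duplicate on at least two occasions by standard CLSI broth microdilution; S. aureus grown and quantified in Mueller-Hinton broth/agar.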"}, "Staphylococcus aureus [15]": {"test_system": "Staphylococcus aureus", "assay": "AUC/MIC ratio of Staphylococcus aureus ATCC 25923 infected neutropenic mouse thigh infection model at 42.7 mg/kg, ip administered every 24 hrs by static effect experiment", "type": "functional", "conditions": "route intraperitoneal"}, "Staphylococcus aureus [16]": {"test_system": "Staphylococcus aureus", "assay": "AUC/MIC ratio of Staphylococcus aureus Smith infected neutropenic mouse thigh infection model at 73.5 mg/kg, ip administered every 24 hrs by 2-log killing experiment", "type": "functional", "conditions": "route intraperitoneal"}, "Streptococcus pneumoniae [17]": {"test_system": "Streptococcus pneumoniae", "assay": "AUC/MIC ratio of Streptococcus pneumoniae ATCC 10813 infected neutropenic mouse thigh infection model at 0.82 mg/kg, ip administered every 72 hrs by 2-log killing experiment", "type": "functional", "conditions": "route intraperitoneal"}, "Streptococcus pneumoniae [18]": {"test_system": "Streptococcus pneumoniae", "assay": "AUC/MIC ratio of Streptococcus pneumoniae ATCC 10813 infected neutropenic mouse thigh infection model at 1.75 mg/kg, ip administered every 24 hrs by 2-log killing experiment", "type": "functional", "conditions": "route intraperitoneal"}, "Streptococcus pneumoniae [19]": {"test_system": "Streptococcus pneumoniae", "assay": "AUC/MIC ratio of Streptococcus pneumoniae 1325 infected neutropenic mouse thigh infection model at 0.99 mg/kg, ip administered every 72 hrs by 1-log killing experiment", "type": "functional", "conditions": "route intraperitoneal"}, "Staphylococcus aureus [20]": {"test_system": "Staphylococcus aureus", "assay": "AUC/MBC ratio of Staphylococcus aureus Smith infected neutropenic mouse thigh infection model at 148 mg/kg, ip administered every 72 hrs by 2-log killing experiment", "type": "functional", "conditions": "route intraperitoneal"}, "Staphylococcus aureus [21]": {"test_system": "Staphylococcus aureus", "assay": "Bactericidal activity against […] Staphylococcus aureus ATCC 29213 infected neutropenic Swiss ICR mouse thigh infection model assessed as drug level causing 2-log reduction of bacterial count at 15 mg/kg, ip dosed every 36 hrs", "type": "functional", "conditions": "route intraperitoneal"}, "Streptococcus pneumoniae [22]": {"test_system": "Streptococcus pneumoniae", "assay": "AUC/MIC ratio of Streptococcus pneumoniae 1293 infected neutropenic mouse thigh infection model at 0.44 mg/kg, ip administered every 24 hrs by static effect experiment", "type": "functional", "conditions": "route intraperitoneal"}, "Staphylococcus aureus [23]": {"test_system": "Staphylococcus aureus", "assay": "Antibacterial activity against methicillin-resistant Staphylococcus aureus by microdilution method", "type": "functional", "in_short": "as §3"}, "Streptococcus pneumoniae [24]": {"test_system": "Streptococcus pneumoniae", "assay": "Antibacterial activity against Streptococcus pneumoniae 1329 by microdilution method", "type": "functional", "in_short": "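MIC and MBC were determined by CLSI broth microdilution, in duplicate on at least two occasions. Staphylococci were grown in Mueller-Hinton broth and agar; pneumococci were plated on sheep blood agar.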"}, "Staphylococcus aureus [25]": {"test_system": "Staphylococcus aureus", "assay": "AUC/MBC ratio of methicillin-resistant Staphylococcus aureus infected neutropenic mouse thigh infection model at 37.7 mg/kg, ip administered every 24 hrs by static effect experiment", "type": "functional", "conditions": "route intraperitoneal"}, "[26]": {"assay": "Cmax in bacterial pathogen-infected neutropenic Swiss ICR mouse thigh infection model at 20 mg/kg, ip", "type": "ADME, organism-based", "parameters": "dose 20 mg/kg, route intraperitoneal", "conditions": "in vivo", "in_short": "as §1"}, "Staphylococcus aureus [27]": {"test_system": "Staphylococcus aureus", "assay": "AUC/MIC ratio of Staphylococcus aureus Smith infected neutropenic mouse thigh infection model at 33.5 mg/kg, ip administered every 24 hrs by static effect experiment", "type": "functional", "conditions": "route intraperitoneal"}, "Streptococcus pneumoniae [28]": {"test_system": "Streptococcus pneumoniae", "assay": "Bactericidal activity in Streptococcus pneumoniae ATCC 10813 infected neutropenic mouse thigh infection model assessed as drug level causing 2-log reduction of bacterial count at 4.13 mg/kg/6days", "type": "functional"}, "Staphylococcus aureus [29]": {"test_system": "Staphylococcus aureus", "assay": "AUC/MIC ratio of Staphylococcus aureus 33591 infected neutropenic mouse thigh infection model at 33.5 mg/kg, ip administered every 24 hrs by 2-log killing experiment", "type": "functional", "conditions": "route intraperitoneal"}, "[30]": {"assay": "AUC in bacterial pathogen-infected neutropenic Swiss ICR mouse thigh infection model at 20 mg/kg, ip", "type": "ADME, organism-based", "parameters": "dose 20 mg/kg, route intraperitoneal", "conditions": "in vivo", "in_short": "as §1"}, "Streptococcus pneumoniae [31]": {"test_system": "Streptococcus pneumoniae", "assay": "AUC/MIC ratio of Streptococcus pneumoniae 1325 infected neutropenic mouse thigh infection model at 0.83 mg/kg, ip administered every 72 hrs by static effect experiment", "type": "functional", "conditions": "route intraperitoneal"}}}
{"compound": "CN[C@H]1C(=O)N[C@@H]2Cc3ccc(cc3)Oc3cc4cc(c3O[C@@H]3O[C@H](C(=O)O)[C@@H](O)[C@H](O)[C@H]3NC(=O)CCCCCCCCC(C)C)Oc3ccc(cc3Cl)[C@@H](O)[C@@H]3NC(=O)[C@H](NC(=O)[C@@H]4NC(=O)[C@@H](NC2=O)c2cc(cc(O)c2Cl)Oc2cc1ccc2O)c1ccc(O)c(c1)-c1c(O[C@H]2O[C@H](CO)[C@@H](O)[C@H](O)[C@@H]2O)cc(O)cc1[C@@H](C(=O)NCCCN(C)C)NC3=O", "note": "[DALBAVANCIN]", "values": [{"measurement": "AUC", "setting": "[1]", "value": 5360, "unit": "µg·h/mL"}, {"measurement": "Ratio", "setting": "Staphylococcus aureus [2]", "value": 75}, {"measurement": "Ratio", "setting": "Staphylococcus aureus [3]", "value": 74.3}, {"measurement": "RatioAUC/MIC", "setting": "Streptococcus pneumoniae [4]", "value": 8.7}, {"measurement": "Ratio", "setting": "Staphylococcus aureus [5]", "value": 11.3}, {"measurement": "MIC", "setting": "Staphylococcus aureus [6]", "value": 0.5, "unit": "µg/mL"}, {"measurement": "Activity", "setting": "Staphylococcus aureus [7]", "value": 4}, {"measurement": "Ratio", "setting": "Staphylococcus aureus [8]", "value": 12.9}, {"measurement": "Ratio", "setting": "Staphylococcus aureus [9]", "value": 69.3}, {"measurement": "RatioAUC/MIC", "setting": "Streptococcus pneumoniae [10]", "value": 10.3}, {"measurement": "MIC", "setting": "Staphylococcus aureus [11]", "value": 0.5, "unit": "µg/mL"}, {"measurement": "RatioAUC/MIC", "setting": "Streptococcus pneumoniae [12]", "value": 22.7}, {"measurement": "RatioAUC/MIC", "setting": "Streptococcus pneumoniae [13]", "value": 4.8}, {"measurement": "MBC", "setting": "Staphylococcus aureus [14]", "value": 0.25, "unit": "µg/mL"}, {"measurement": "MIC", "setting": "Staphylococcus aureus [14]", "value": 0.12, "unit": "µg/mL"}, {"measurement": "RatioAUC/MIC", "setting": "Staphylococcus aureus [15]", "value": 216}, {"measurement": "RatioAUC/MIC", "setting": "Staphylococcus aureus [16]", "value": 361}, {"measurement": "RatioAUC/MIC", "setting": "Streptococcus pneumoniae [17]", "value": 1.6}, {"measurement": "RatioAUC/MIC", "setting": "Streptococcus pneumoniae [18]", "value": 9.9}, {"measurement": "RatioAUC/MIC", "setting": "Streptococcus pneumoniae [19]", "value": 8.8}, {"measurement": "Ratio", "setting": "Staphylococcus aureus [20]", "value": 122}, {"measurement": "Activity", "setting": "Staphylococcus aureus [21]", "value": 122}, {"measurement": "RatioAUC/MIC", "setting": "Streptococcus pneumoniae [22]", "value": 17.4}, {"measurement": "MBC", "setting": "Staphylococcus aureus [23]", "value": 0.25, "unit": "µg/mL"}, {"measurement": "MIC", "setting": "Staphylococcus aureus [23]", "value": 0.06, "unit": "µg/mL"}, {"measurement": "MBC", "setting": "Streptococcus pneumoniae [24]", "value": 0.008, "unit": "µg/mL"}, {"measurement": "MIC", "setting": "Streptococcus pneumoniae [24]", "value": 0.008, "unit": "µg/mL"}, {"measurement": "Ratio", "setting": "Staphylococcus aureus [25]", "value": 93}, {"measurement": "Cmax", "setting": "[26]", "value": 190, "unit": "µg/mL"}, {"measurement": "RatioAUC/MIC", "setting": "Staphylococcus aureus [27]", "value": 156}, {"measurement": "Activity", "setting": "Streptococcus pneumoniae [28]", "value": 4.62}, {"measurement": "RatioAUC/MIC", "setting": "Staphylococcus aureus [29]", "value": 157}, {"measurement": "AUC", "setting": "[30]", "value": 2260, "unit": "µg·h/mL"}, {"measurement": "RatioAUC/MIC", "setting": "Streptococcus pneumoniae [31]", "value": 6}]}
